PDI inh: PDI (human) enzyme inhibition; P07237; PDI insulin aggregation turbidity, A650, 90 min; inhibition, % at 10 µM; 0.052% of 350,000 active; AID 588391;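 active means mean inhibition across replicates of 30% or more, whatever share of single replicates reach that level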
RAD52 inh: inhibitors of human RAD52 DNA annealing | recombinant RAD52 DNA annealing, FRET fluorescence | inhibition, % at 18.7 µM | 0.46% of 360,000 active;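 active means every replicate showing at least 50% inhibition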
ERp5 block: inhibitors of human ERp5 | inhibition, % at 9.99 µM | Q15084 | 0.05% of 350,000 active | ERp5 insulin aggregation, absorbance 650 nm, 90 min;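 active means mean replicate inhibition above about 25%, with every replicate also reaching it, limit read from the data, passing the limit was not always enough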
CAL PDZ FP-1: blocks peptide binding to human CAL PDZ domain | Q9HD26 | purified CAL PDZ, TMR-peptide fluorescence polarization, 1 h | inhibition, % at 20 µM | 0.02% of 330,000 active | AID 504414;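 active means highest replicate inhibition of at least 40%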;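 further: plate controls were DMSO neutral control wells for no effect and unlabeled competitor peptide control wells for full effect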
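Test system: tagged CAL PDZ domain / Buffer or medium: sodium phosphate/NaCl buffer pH 7.4 with TCEP, IgG, Thesit / Reagent: TMR-labelled reporter peptide T*-PRC34 bound in PDZ groove / Compound dosing: single point, 20 µM / Schedule: 1 h incubation at room temperature before polarization reading / Technique: fluorescence polarization (mP) / Benchmarks: unlabelled peptide, DMSO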
RAD54 inh: inhibitors of human RAD54 branch migration. RAD54 Holliday junction branch migration, FAM/BHQ fluorescence. 0.14% of 360,000 active. inhibition, % at 10.4 µM. AID 602329;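 active means mean normalized replicate activity at least 40 and at least half of replicates scoring 40 or more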;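 further: 0% = median of neutral control wells and 100% = median of positive control wells; inhibitors cause a drop in the FAM fluorescence signal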
Target sequence (Q92698 whole entry, looked up): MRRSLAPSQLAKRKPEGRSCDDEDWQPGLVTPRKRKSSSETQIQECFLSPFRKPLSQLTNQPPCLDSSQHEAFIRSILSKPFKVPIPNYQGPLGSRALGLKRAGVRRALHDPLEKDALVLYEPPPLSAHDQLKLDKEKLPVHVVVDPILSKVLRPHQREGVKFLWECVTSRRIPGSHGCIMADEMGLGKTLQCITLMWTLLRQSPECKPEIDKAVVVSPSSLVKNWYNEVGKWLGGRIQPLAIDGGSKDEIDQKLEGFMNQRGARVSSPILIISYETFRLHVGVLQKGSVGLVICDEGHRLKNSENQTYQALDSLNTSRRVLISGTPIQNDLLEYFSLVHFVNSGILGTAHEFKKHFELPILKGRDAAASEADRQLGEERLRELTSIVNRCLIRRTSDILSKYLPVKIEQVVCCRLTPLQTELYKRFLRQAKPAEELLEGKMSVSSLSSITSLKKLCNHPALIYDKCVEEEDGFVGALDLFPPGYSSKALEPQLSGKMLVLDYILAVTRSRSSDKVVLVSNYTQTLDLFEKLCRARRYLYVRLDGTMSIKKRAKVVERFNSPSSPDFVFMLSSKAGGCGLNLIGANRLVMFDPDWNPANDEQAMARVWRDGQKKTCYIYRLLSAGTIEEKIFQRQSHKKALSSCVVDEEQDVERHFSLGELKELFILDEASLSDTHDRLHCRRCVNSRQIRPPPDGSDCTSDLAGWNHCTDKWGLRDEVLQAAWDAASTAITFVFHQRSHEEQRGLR
CAL PDZ FP-2: CAL PDZ (human) peptide binding inhibition; Q9HD26; purified CAL PDZ, TMR-peptide fluorescence polarization, 1 h; inhibition, % at 24.9 µM; 0.92% of 300,000 active; AID 602252;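 active means mean inhibition of at least 30% with at least half of replicates also reaching 30%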;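 further: 0% = DMSO neutral control and 100% = excess unlabeled competitor peptide PRC23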
* = called active by the depositor; . = no result given; ! = not active in a repeat. Only some compounds are listed: those with a hit (about 1% of all), similar ones and a draw of the others.

SMILES	PDI inh	RAD52 inh	ERp5 block	CAL PDZ FP-1	RAD54 inh	CAL PDZ FP-2
COc1ccc(OC)c(/C=C/C(=O)OCC(=O)N2CCCCC2)c1	-8	-10	3	-1	-5	64*
C[C@H](CO)N1C[C@H](C)[C@H](CN(C)C(=O)CN(C)C)Oc2cc(C#Cc3ccc(F)cc3)ccc2S1(=O)=O	.	60*	-2	.	13	.
O=C(C[C@H]1CC[C@@H](NC(=O)c2ccccc2)[C@@H](CO)O1)NCc1ccc(Oc2ccccc2)cc1	.	9	4	.	3	.
CCC(=O)N1C[C@@H](C)[C@@H](OC)CN(C)C(=O)c2ccc(NC(=O)c3ccc(F)cc3)cc2OC[C@@H]1C	.	4	0	.	-3	.
CCC(=O)N[C@H]1CC[C@H](CC(=O)NCC2CCCCC2)O[C@@H]1CO	.	-2	-1	.	3	.
COc1ccc(NC(=O)Nc2ccc3c(c2)C(=O)N([C@H](C)CO)C[C@@H](C)[C@H](CN(C)Cc2ccccc2)OCCCC[C@@H](C)O3)cc1	.	69*	0	.	8	.
COCC#Cc1ccc([C@@H]2[C@@H](CO)N3C(=O)CN(C(=O)C4CCOCC4)C[C@H]23)cc1	.	-5	-7	.	.	.
COc1cc(/C=C/C(=O)/C=C(O)/C=C/c2ccc(O)c(OC)c2)ccc1O	46*	-40	10	0	-13	1
CN1CCN(C(=O)C[C@H]2CC[C@@H]3[C@H](COC[C@H](O)CN3C(=O)C3CCOCC3)O2)CC1	.	-20	-3	.	-20	.
O=C(CC1(O)C(=O)Nc2ccccc21)c1ccc2c(c1)OCO2 (centres undefined)	0	.	.	-3	-4	-1
Cc1noc(C)c1S(=O)(=O)Nc1ccc2c(c1)C(=O)N([C@H](C)CO)C[C@H](C)[C@@H](CN(C)S(=O)(=O)c1ccc(F)cc1)OCCCC[C@@H](C)O2	.	76*	-1	.	-2	.
COc1cccc(NC(=O)Nc2ccc3c(c2)C(=O)N(C)C[C@H](OC)[C@@H](C)CN(C)[C@H](C)CO3)c1	.	94*	-3	.	4	.
CO[C@@H]1CN(C)C(=O)c2ccc(NC(=O)Nc3c(C)noc3C)cc2OC[C@@H](C)N(CC2CC2)C[C@H]1C	.	-8	-2	.	16	.
C[C@@H]1CN([C@@H](C)CO)C(=O)c2c(c3ccccc3n2C)-c2ccccc2CO[C@H]1CN(C)S(=O)(=O)CC(F)(F)F	.	4	4	.	3	.
CC1CCN(CCCNC(=O)c2ccc3c(=O)n(Cc4ccc(Cl)cc4)c(=S)[nH]c3c2)CC1	-4	-25	1	66*	-5	-1
CCN(CC)c1ccc(NS(=O)(=O)c2ccc(OC)cc2)cc1	-3	-3	-10	-1	.	66*
COCCNC(=O)C[C@@H]1CC[C@@H]2[C@H](COc3ccc(NC(=O)C4CCOCC4)cc3C(=O)N2C)O1	.	3	-1	.	-13	.
O=C(CCC(=O)N1CCOCC1)c1ccc(F)cc1	-2	-3	5	-6	.	33*
O=C(CN1C(=O)NC2(CCCCCC2)C1=O)N1CCN(c2ccc(F)cc2)CC1	-3	-11	7	0	-7	-2
COc1ccc2c3c(n(C)c2c1)[C@H](CO)NCC31CN(C(=O)CC2CC2)C1	.	-3	6	.	.	.
O=C(Nc1ccccc1)OC1CCC2CC1CCC2OC(=O)Nc1ccccc1 (centres undefined)	30	-14	6	-1	-11	32*
COc1ccc(S(=O)(=O)Nc2cccc3c2O[C@@H](CN(C)S(=O)(=O)c2ccc(F)cc2)[C@@H](C)CN([C@H](C)CO)C3=O)cc1	.	-17	-1	.	-3	.
C[C@@H]1CN([C@H](C)CO)C(=O)c2cc(C#CC3CCCC3)cnc2O[C@@H]1CN(C)Cc1ccncc1	.	-3	4	.	-10	.
O=C(COC(=O)c1cn(-c2ccccc2)nc1-c1ccccc1)Nc1ncc(Cl)cc1Cl	-3	-99	6	0	-15	77*
C/C(=N\NC(=O)c1ccc2c(c1)OCO2)c1ccc(C(=O)O)s1	1	-5	-2	0	.	0
SMILES	PDI inh	RAD52 inh	ERp5 block	CAL PDZ FP-1	RAD54 inh	CAL PDZ FP-2
C[C@H](CO)N1C[C@H](C)[C@@H](CN(C)Cc2ccccc2)Oc2ccc(NC(=O)Nc3ccc(C(F)(F)F)cc3)cc2CC1=O	.	54*	-1	.	-4	.
CCN1CCN(Cc2ccc(NC(=O)c3ccc(C)c(NC(=O)c4nccn4C)c3)cc2C(F)(F)F)CC1	-4	6	-1	-3	3	1
CCC(=O)Nc1ccc2c(c1)OC[C@@H](C)N(C(=O)C1CCC1)C[C@H](C)[C@H](OC)CN(C)C2=O	.	7	-5	.	7	.
Cc1ccccc1N1CCN(C2CCCN(C(=O)c3csc(C(C)C)n3)C2)CC1 (centres undefined)	1	-2	0	-1	-7	54*
CCOc1ccc(Cl)cc1CNCCCSc1ncccn1	-7	6	5	4	-2	70*
C[C@H](CO)N1C[C@H](C)[C@@H](CN(C)C(=O)Nc2ccc(N3CCN(C)CC3)cc2)OCc2cnnn2CCCC1=O	1	55*!	2	.	-13	.
O=C(C1CCC1)N1C[C@@H]2N[C@H](C1)C2c1ccc(/C=C/c2ccccc2)cc1 (some centres undefined)	.	44	-2	.	.	.
Cc1noc(C)c1S(=O)(=O)N(C)C[C@@H]1Oc2ccc(N(C)C)cc2CC(=O)N([C@@H](C)CO)C[C@H]1C	.	2	1	.	0	.
COc1ccc(C)cc1S(=O)(=O)N1CCCC(C(=O)NC2CC2)C1 (centres undefined)	2	-8	6	0	-9	36*
CCOc1ccccc1C(=O)NCC(=O)OCc1csc(CC(=O)Nc2ccc(C)cc2)n1	5	-77	-14	0	-5	65*
O=C(NC1=C(Nc2ccc(F)cc2)C(=O)c2ccccc2C1=O)c1ccc(Cl)cc1	-3	.	.	-2	.	70*
CCN(c1ccccc1)S(=O)(=O)c1ccc(C(=O)N2CCN(c3ccccc3)CC2)cc1	-2	6	3	0	3	85*
CC(=O)N(C)C[C@H]1Oc2cc(-c3ccccc3C)ccc2S(=O)(=O)N([C@H](C)CO)C[C@@H]1C	.	-7	17	.	-1	.
Cc1c(C(=O)C(=O)NCc2ccco2)c2ccccc2n1C	0	-15	2	2	.	56*
O=C(CSc1ccccc1F)Nc1ccc(N2CCOCC2)cc1	4	-7	0	0	-5	.
C#CCOCCOCCOCCNc1nc(N2CCN(C(=O)[C@H](CCCCN)n3cc([C@@H](N)CC(C)C)nn3)CC2)nc(N2CCN(C(=O)[C@H](Cc3cc4ccccc4[nH]3)n3cc([C@@H](N)Cc4ccc(O)cc4)nn3)CC2)n1	35*	.	.	0	11	-2
O=C(O)CCCC(=O)Nc1ccc2c(c1)oc1ccccc12	-2	-5	0	0	-12	-2
Cc1ccc(CNS(=O)(=O)c2ccc(C(F)(F)F)cc2)n1C	2	-24	-13	1	-3	58*
C[C@H]1CN([C@@H](C)CO)C(=O)CCCn2cc(nn2)CO[C@@H]1CN(C)Cc1cccc(C(F)(F)F)c1	.	-1	44*	.	-3	.
